Measured values: ChEMBL document CHEMBL4334444, “Studies of Jatrogossone A as a Reactive Oxygen Species Inducer in Cancer Cellular Models” (J Nat Prod, 2019)
pIC50: −log10 of the molar value. Activity calls are given as the source filed them. No cut-off for these calls is given here.

Assays:
B-ALL [1] = test: Antiproliferative activity against mouse B-ALL cells harboring Bax/Bak double knockout mutant assessed as reduction in cell viability at 1 to 10 uM by CellTiter-Glo assay; type: functional, cell-based
Outline: (§1)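 CellTiter-Glo luminescent viability readout. Cells kept at 37 °C under 5% CO2. HMEC primary cells grown in basal medium with growth kit; leukemia lines and murine BCR-ABL (WT, Bax/Bak DKO) cultured per earlier description. Positive controls: staurosporine 25 μM, gambogic acid 10 μM, a toxic quinoline. At least two biological replicates in technical triplicate; luminescence normalized to untreated controls; EC50 computed.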

KOPN-8 [2] = test: Antiproliferative activity against human KOPN8 cells assessed as reduction in cell viability at 1 to 10 uM by CellTiter-Glo assay; type: functional, cell-based; outline: as §1
UoC-B1 = test: Antiproliferative activity against human UOCB1 cells assessed as reduction in cell viability at 1 to 10 uM by CellTiter-Glo assay; type: functional, cell-based; outline: as §1
MDA-MB-231 = test: Antiproliferative activity against human MDA-MB-231 cells assessed as reduction in cell viability at >10 uM after 48 hrs by propidium iodide staining based fluorescence assay; type: functional
Outline: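 MDA-MB-231 and SUM149 seeded at 6 × 10^4 to 2 × 10^5 cells/well, cultured 24 h, then exposed for 48 h. Cells fixed in cold methanol, stained with 0.4% propidium iodide, fluorescence imaged. Viability expressed as percent surviving cells relative to vehicle wells.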

U2OS [3] = test: Induction of apoptosis in human U2OS cells assessed as increase in caspase 3/7 activity incubated for 24 hrs by caspase 3/7 reagent based ApoTox-Glo triplex assay; type: functional, cell-based
Outline: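 ApoTox-Glo Triplex assay in KOPN-8 or U2OS cells. Cells were incubated 12 h at 37 °C, then treated 24 h across 100–0.15 μM. Viability (GF-AFC, 400Ex/505Em) and cytotoxicity (bis-AAF-R110, 485Ex/520Em) were read after 30 min at 37 °C. Caspase-Glo 3/7 luminescence was then read after 0.5 h at room temperature. Values are mean ± SEM of three independent experiments.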

KOPN-8 [4] = test: Induction of apoptosis in human KOPN8 cells assessed as decrease in caspase 3/7 level after 3 to 24 hrs by Western blot analysis; type: functional, cell-based
Outline: (§2)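 Western blot of KOPN-8 and MCF-7 lysates made in RIPA-type buffer (Tris pH 7.5, Triton X-100, deoxycholate, SDS) with protease and phosphatase inhibitors. 30 μg protein per lane was run on 4–12% Bis-Tris SDS-PAGE and transferred to nitrocellulose. Blots were probed for cleaved caspase-7 and PARP-1 and detected with IR-dye secondaries. Menadione served as positive control: 10 μM in KOPN-8, 30 μM in MCF-7. Blots are representative of three independent experiments.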

MCF7 [5] = test: Induction of apoptosis in human MCF7 cells assessed as decrease in caspase 3/7 level after 3 to 24 hrs by Western blot analysis; type: functional, cell-based; outline: as §2
B-ALL [6] = test: Cytotoxicity against BCR-ABL p185-positive mouse B-ALL cells transfected with empty vector assessed as inhibition of cell viability after 24 hrs by AnnexinV-FITC/propidium iodide staining based flow cytometric analysis; type: functional
KOPN-8 [7] = test: Induction of mitochondrial membrane potential loss in human KOPN8 cells at 30 uM by TMRM staining based flow cytometric analysis; type: functional, cell-based; details: TDE = time-dependent effect
Outline: (§3)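 TMRM flow cytometry. KOPN-8 (4 × 10^4 or 5 × 10^5 per well) or MCF-7 (2 × 10^4 or 2 × 10^5 per well) were seeded 24 h, then treated 24–48 h. FCCP 10 μM was added 10 min before staining as positive control. Cells were stained with TMRM 100 nM for 0.5 h, then PBS-washed, resuspended in PBS with 1% FBS and analysed by flow cytometry; DAPI flagged compromised cells.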

MCF7 [8] = test: Induction of ROS generation in human MCF7 cells at 30 uM incubated for 1 hr by CellROX green reagent based fluorescence assay; type: functional, cell-based
Outline: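 CellROX green ROS assay: cells exposed 1 h at 37 °C (30 μM) with DMSO 0.5% (v/v) negative control, menadione 10 μM positive control, ± NAC (100 μM per figure legend). CellROX green added at 5 μM final, 30 min more; washed, fixed in 4% paraformaldehyde 15 min, fluorescence read at 485 ex/535 em. Mean and SD of at least three experiments; two-way ANOVA.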

U2OS [9] = test: Induction of ROS generation in human U2OS cells at 30 uM incubated for 1 hr by CellROX green reagent based fluorescence assay; type: functional, cell-based
Outline: (§4)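 CellROX green assay in MCF-7 or U2OS cells. Cells were exposed to test compound for 1 h at 37 °C alongside 0.5% DMSO (negative control) and menadione 10–30 μM (positive control), with or without NAC (50–500 μM) as scavenger. CellROX was then added at 5 μM final for 30 min. Cells were PBS-washed, fixed in 4% paraformaldehyde for 15 min, and fluorescence read at 535 nm.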

MCF7 [10] = test: Induction of ROS generation in human MCF7 cells at 30 uM incubated for 1 hr in presence of NAC by CellROX green reagent based fluorescence assay; type: functional, cell-based; outline: as §4
U2OS [11] = test: Induction of ROS generation in human U2OS cells at 30 uM incubated for 1 hr in presence of NAC by CellROX green reagent based fluorescence assay; type: functional, cell-based; outline: as §4
[12] = Stability in DMSO assessed as micheal adduct formation by measuring intact compound incubated for 16 hrs in presence of NAC by LC-MS analysis; type: physicochemical
U2OS [13] = test: Induction of mito-phagy in human U2OS cells transfected with mKeima-Red-Mito-7 at 1.25 to 2.5 uM incubated for 8 hrs by confocal scanning microscopic method; type: functional, cell-based
Outline: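 U2OS stably expressing mKeima-Red-Mito-7 (G418 250 μg/mL selection, flow-sorted) were plated at 40 000 cells per well and incubated overnight. Cells were treated 8 h at 37 °C; DMSO 0.5% served as negative control. Live cells were imaged by confocal microscopy at 60×. Mitophagy was scored as the ratio of mitophagy-event fluorescence to cytoplasmic mitochondrial fluorescence. Values are mean and SD of at least three experiments.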

KOPN-8 [14] = test: Induction of mitochondrial membrane potential loss in human KOPN8 cells at 10 uM after 24 to 48 hrs by TMRM staining based flow cytometric analysis; type: functional, cell-based; outline: as §3
B-ALL [15] = test: Antiproliferative activity against mouse B-ALL cells expressing wild type BCR-ABL assessed as reduction in cell viability at 0.1 to 250 uM by CellTiter-Glo assay; type: functional, cell-based; outline: as §1
Raji = test: Antiproliferative activity against human Raji cells assessed as reduction in cell viability at 0.1 to 250 uM by CellTiter-Glo assay; type: functional, cell-based; outline: as §1
KOPN-8 [16] = test: Upregulation of Trx level in human KOPN8 at 1 uM after 3 to 6 hrs by Western blot analysis; type: functional, cell-based
Outline: (§5)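 Western blot of KOPN-8 or MCF-7 lysates, 30 μg protein per lane on 4–12% Bis-Tris SDS-PAGE and transferred to nitrocellulose. Blots were probed with an oxidative stress defense antibody cocktail (catalase, SOD1, Trx, smooth muscle actin) and tubulin, and detected with IR-dye secondaries on a LI-COR Odyssey.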

KOPN-8 [17] = test: Upregulation of Trx expression in human KOPN8 at 10 uM after 3 to 6 hrs by Western blot analysis; type: functional, cell-based; outline: as §5

Row | Stability [12] | SMILES | inhibition (B-ALL [1]) | inhibition (KOPN-8 [2]) | inhibition (UoC-B1) | inhibition (MDA-MB-231) | Activity (U2OS [3]) | Activity (KOPN-8 [4]) | Activity (MCF7 [5]) | pIC50 (B-ALL [6]) | Activity (KOPN-8 [7]) | Activity (MCF7 [8]) | Activity (U2OS [9]) | Activity (MCF7 [10]) | Activity (U2OS [11]) | Activity (U2OS [13]) | Activity (KOPN-8 [14]) | inhibition (B-ALL [15]) | inhibition (Raji) | Activity (KOPN-8 [16]) | Activity (KOPN-8 [17])
1 | Stable | CC(=O)O[C@H]1/C2=C/[C@@H](C)C(=O)C[C@H]3[C@@H](/C=C(\C)C(=O)[C@H]2C[C@H]1C)C3(C)C | Active | Active | Active | Active | Dose-dependent effect | Dose-dependent effect | Dose-dependent effect | 5.34 | Tde | Active | Active | inactive | inactive | Active | inactive | – | – | – | –
2 | – | CC1=C2CC(C)(C)/C=C/C(=O)/C(C)=C\C3=C[C@H](C)C[C@]3(O2)C1=O [JATROPHONE] | – | – | – | – | – | Dose-dependent effect | Dose-dependent effect | – | Tde | Active | Active | inactive | inactive | Active | – | Active | Active | Active | inactive
